HSF1 inhib: HSF1 inhibitors in luciferase reporter cells, primary screen, cell-based, NIH3T3, luminescence; activity change, negative = inhibition, % at 7.5 µM (by protocol); actives 0.77% (n = 300,000); NIH3T3-HGL HSE-luciferase, MG132-induced, luminescence 8 h; active compounds read low;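 active means more than half of replicate wells show activity change below -50%, luminescence cut by over half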;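 further: luciferase reports HSF-1 transcriptional activity via heat shock element; 0% = median of DMSO wells and -100% = zero luminescence signal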
HSF-1 act: HSF-1 activators, primary screen, NIH3T3-HGL cells, MG132 stress, luminescence, single point | NIH3T3-HGL HSF-1 luciferase reporter, 8 h; 100% = twice DMSO control signal | activation, % at 9 µM | actives 1.7% (n = 300,000) | AID 504408, 2011;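 active means mean replicate activation of at least 50% with a set share of replicates each reaching 50%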;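 further: 0% = median of the neutral control wells and 100% = twice that signal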
CHT block: inhibitors of human choline transporter CHT. High affinity choline transporter 1 (Homo sapiens), Q9GZV3. CHT-expressing cells, membrane potential dye, choline response; active compounds read low. B-score at 10 µM. actives 0.86% (n = 310,000). AID 488975, 2010;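 active means B-score over 3 SD under the library average, and starting fluorescence ratio not unusually high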;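 further: choline stimulus applied at its EC90 after an EC20 pre-addition; B-score computed on integrated fluorescence ratio after choline addition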
Lipid droplet: inhibitors of hepatocyte lipid droplet formation, primary screen, imaging, high-throughput imaging, BODIPY stain | AID 1656, 2009 | inhibition, % at 6.5 µM | actives 0.4% (n = 240,000) | AML12 mouse hepatocytes, oleate lipid droplets;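 active means lipid droplet intensity inhibited by at least 50%, with more than 500 cells counted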
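Test system: AML12 hepatocytes (mouse); reagent: oleate loading, 100 µM; dosing: one dose, 6.5 µM compound; incubation: overnight exposure; signal: fluorescence imaging, 20x objective, two fields per well; read-out basis: % inhibition of corrected integrated BODIPY droplet signal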
PHOSPHO1 block: PubChem AID 1565; Phosphoethanolamine/phosphocholine phosphatase (Homo sapiens), Q8TCT1; recombinant PHOSPHO1, absorbance phosphatase assay; inhibition, % at 13.3 µM; actives 1.1% (n = 290,000); in the data active means inhibition above about 60%
Target sequence (Q8TCT1 whole entry, looked up): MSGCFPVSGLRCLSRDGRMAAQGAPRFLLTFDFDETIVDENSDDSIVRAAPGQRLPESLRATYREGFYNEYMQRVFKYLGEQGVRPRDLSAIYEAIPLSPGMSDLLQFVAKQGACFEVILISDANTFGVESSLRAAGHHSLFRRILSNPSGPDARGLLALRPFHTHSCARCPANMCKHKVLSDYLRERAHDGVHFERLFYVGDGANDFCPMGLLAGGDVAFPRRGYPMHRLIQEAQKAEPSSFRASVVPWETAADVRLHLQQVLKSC
CHT PAM: CHT positive allosteric modulators, primary screen, cell-based, membrane potential dye, choline EC20; actives 0.49% (n = 310,000); B-score at 10 µM; CHT-expressing cells; active compounds read high; LV-AA mutant CHT in HEK293 cells; AID 488977, 2010; High affinity choline transporter 1 (Homo sapiens), Q9GZV3;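 active means initial fluorescence not abnormally high and integrated response B-score, plate-corrected, over 3 SD above library mean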
The depositor's hits bear a star; i = inactive; / = not tested or not shown; ! = not active in a repeat. Compounds with a hit are over-represented: about 4.9% of the library has one in this group of screens.

SMILES	HSF1 inhib	HSF-1 act	CHT block	Lipid droplet	PHOSPHO1 block	CHT PAM
Cc1nc(S(=O)(=O)Nc2ccc3c(c2)OCCO3)cn1C	-7	-7	i	-1	13	i
COc1cc(C2C(C#N)=C(N)Oc3cc(C)n(CCN4CCOCC4)c(=O)c32)cc(OC)c1OC (stereo not given)	-1	1	i	-2	-3	i
O=c1c(Cl)c(N2CCOCC2)cnn1-c1ncc(C(F)(F)F)cc1Cl	2	2	i	-32	29	i
COc1cccc(NC(=O)CN(C)S(=O)(=O)c2ccc3c(c2)CCC(=O)N3)c1	2	-9	i	32	39	i
COc1ccccc1NC(=O)c1ccc(N2CC3CC(C2)c2cccc(=O)n2C3)c(NC(=O)c2ccncc2)c1 (stereo not given)	-57*	-66	i	-15	16	i
O=C(COc1ccccc1-c1ccccc1)NN=C1CCCC1	/	/	i	4	61*	i
Cc1cccc(C(=O)n2c(=S)nc3cc(C)ccn32)c1	-17	-16	i	0	-6	i
O=C(O)c1ccc(S(=O)(=O)/N=C2\C=C(Nc3ccccc3F)C(=O)c3ccccc32)cc1	51	65*	i	-28	19	i
O=C(NCc1ccco1)c1cccn2c(=O)c3cc4ccccc4cc3nc12	/	/	/	6	100*	/
OCC1(Cc2cccc(C(F)(F)F)c2)CCN(Cc2cc3ccccc3o2)CC1	43	89*	i	-13	23	i
Cc1ccc(S(=O)(=O)CC(=O)Nc2ccc(F)c(F)c2F)cc1	2	21	i	0	41	i
O=C(C1CCN(c2nc(-c3ccccc3)nc3c2CCC3)CC1)N1CCC(O)CC1	-16	-13	i	38	9	i
Cc1cccc(C(=O)NC(=S)NCc2ccccc2)c1	-1	2	i	/	/	i
CC1Oc2ccccc2N(CC(=O)NCc2ccccc2)C1=O (stereo not given)	-88*	-90	i	0	14	i
Cc1ccc(CC2S/C(=N/N=C/c3ccco3)NC2=O)cc1 (stereo not given)	6	6	i	-2	-2	i
Cc1cccc(NC(=O)c2ccc3c(c2)C(=O)N(Cc2cccnc2)C3=O)c1C	-4	-9	i	6	43	i
CCOc1ccc(N2C(=O)c3cccnc3C2Nc2ccc(Cl)cc2)cc1 (stereo not given)	2	15	i	/	56	i
Cc1ccc(N(CC2=NCCN2)c2cccc(O)c2)cc1	-72*!	-75	i	-3	48	i
S=C(NCc1ccco1)N1CCN(C(c2ccccc2)c2ccccc2)CC1	36	58*	i	/	15	i
Cc1ccsc1C1Nc2ccc3ncccc3c2C2=C1C(=O)CCC2 (stereo not given)	11	18	i	/	21	i
Cc1ccc(-n2c(C)cc(/C=C3\SC(=O)NC3=O)c2C)cc1	38	61*	i	0	26	i
COCc1n[nH]c(=S)n1-c1ccccc1	-3	8	i	9	64*	i
CC(C)(O)C#Cc1ccc(C(=O)NC2CCCCC2)s1	10	16	i	-2	3	i
CCc1nc(SCC(=O)c2cc(C)ccc2C)n[nH]1	-1	2	i	0	-3	i
CCCOP(=O)(c1ccc(N(C)C)cc1)C(O)c1ccc(N(C)C)cc1 (stereo not given)	-5	3	i	-26	9	i
SMILES	HSF1 inhib	HSF-1 act	CHT block	Lipid droplet	PHOSPHO1 block	CHT PAM
Clc1ccccc1OCCCOc1cccc2cccnc12	121	106*	i	-1	14	i
Cc1c(Cl)c(C(=O)Nc2nc3ccccc3n2CCN2CCCCC2)nn1C	16	19	i	/	3	9.7*
O=C(CSc1ccc(-c2cccnc2)nn1)Nc1ccc(F)cc1F	4	-13	i	-14	27	i
O=c1[nH]c(CN2CCc3ccccc32)nc2scc(-c3cccs3)c12	-12	-17	i	/	64*	i
O=C(Nc1c(C(=O)c2ccccc2)oc2ccccc12)c1cc(-c2ccccc2O)n[nH]1	25	66*	i	-4	-10	i
CC(C)(C)c1cc(NC(=O)Nc2ccc(Br)cc2Cl)no1	1	0	i	1	15	i
COC(=O)c1sc(=S)n(-c2ccccc2OC)c1N	-4	29	i	/	-122	i
O=[N+]([O-])c1ccc(N=Nc2c(O)[nH]c3ccc(F)cc23)cc1	9	28	i	28	35	i
N#CC(c1nc2ccccc2nc1N1CCCCC1)S(=O)(=O)c1ccc(Cl)cc1 (stereo not given)	/	/	/	2	-42	/
C/C(=C\C(=O)Nc1cscc1C)C(=O)O	30	74*	i	6	16	i
Oc1ccc(/C=N/Nc2ncc(Br)cn2)c(O)c1	51	79*	i	-3	-7	i
CC(C)N(Cc1cn[nH]c1-c1ccc(-c2ccccc2)cc1)Cc1nccn1C	29	59*	i	-1	23	i
Oc1ccc2ccccc2c1/C=N/c1nc2c(s1)CCCC2	-7	-11	i	0	76*	i
Cc1ccc(C(=O)NNC(=S)Nc2cccc3ccccc23)s1	27	42	i	/	86*	i
CS(=O)(=O)Nn1cnc2ccccc2c1=O	-5	-20	i	3	-8	i
CC(=O)c1ccc(Nc2cc(C)nc3ccc(C)cc23)cc1	2	-2	i	-12	33	i
CCCCNS(=O)(=O)c1ccc2nc(-c3cccnc3)cc(C(=O)NCCOC)c2c1	1	-12	i	0	-1	i
O=C(/C=C/Sc1ccccc1)c1ccccc1	80	117*	i	/	16	i
CCN(CC)c1nc(N2CCN(CCO)CC2)nc2ccccc12	-7	4	i	11	/	i
